Fewer inactive variants are shown than the library holds.

For 167 variants, yeast fitness results are on record in the RNAGym collection of RNA variant scans (doi:10.1126/science.aae0568).

B1: tRNA (parent)
chain: GUUCCGUUGGCGUAAUGGUAACGCGUCUCCCUCCUAAGGAGAAGACUGCGGGUUCGAGUCCCGUACGGAACG

In this data set the parent is B1. Briefly: yeast fitness relative to wild type (ratio to wild type); higher = fitter; tRNA-Arg(CCU), competitive growth, 37 C, YPD. Put shortly: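 The tRNA-Arg(CCU) gene variants were made by chemical synthesis with a 3% per-site mutation rate at 69 sites and inserted at the native genomic locus of Saccharomyces cerevisiae. After pooling, the strains were competed in YPD at 37°C for 24 hours in six parallel replicates. Gene amplicons from the start population and each end population were read by 100-nucleotide paired-end sequencing, and Darwinian fitness relative to wild type was taken from genotype frequency changes. Genotypes needed ≥ 100 starting reads, and estimates < 0.5 were set to 0.5.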
As for G56C G68A, the yeast fitness was determined as 0.7.
For the variant G56A C66G, the yeast fitness was 0.689.
Consider U54A C62A, for which the yeast fitness stood at 0.595.
U54A C62G: the yeast fitness was determined as 0.637.
Turning to G56C C62G G68C, the yeast fitness amounted to 0.56.
For G51A G56A C62G the value was at most 0.5.
Next, A57C C60U: 0.552.
Consider A57C C60G, for which the yeast fitness came out at 0.503.
With G51A G63U C66A, the yeast fitness was at most 0.5.
For G51A A65U A69C the value was at most 0.5.
As for A57U G63C U64A A70U, the yeast fitness came out at 0.646.
In the case of C55U G63A A65G, the yeast fitness was at most 0.5.
With G52A A65C, the yeast fitness was determined as 0.848.
For C55A A57G U64A, the yeast fitness was at most 0.5.
Consider G52C G68A, for which the yeast fitness was found to be 0.583.
For G51C C61U the value was 0.604; for A57C U64C, 0.564; for C55G A70C, 0.566.
For the variant C55G A70U, the yeast fitness is 0.653.
In the case of G56U A65G, the yeast fitness stood at 0.615.
For C55A C61A the value was 0.579; for G56A G68A, 1.04.
With G52A A57G G58A, the yeast fitness was 0.565.
As to G51A U64C G67C A69G, the yeast fitness was determined as 0.854.
For G50C C55U the value was 0.716; for G50C C55G, 0.56.
Regarding U54G G67A, the yeast fitness turned out to be 0.637.
On to U54G G67C, for which the yeast fitness was at most 0.5.
G56C U59A: the yeast fitness is 0.663.
In the case of C55A G63A, the yeast fitness came out at 0.55.
For the variant C55A U59G A65C, the yeast fitness is at most 0.5.
With G56A A70C, the yeast fitness is 1.06.
On to G56A A70G, for which the yeast fitness was determined as 0.886.
On to G51C C61G A70C, for which the yeast fitness came to 0.542.
A57U U59G C66U: the yeast fitness is at most 0.5.
Take G51A U59C: the yeast fitness worked out at 0.692.
Regarding U54C U59G A70G, the yeast fitness was found to be 0.615.
Turning to G58C C61U, the yeast fitness came out at 0.887.
For G51U A69C the value was 0.824.
U54G G63C A69C: the yeast fitness was 0.535.
In the case of U53A U59C, the yeast fitness was determined as 0.555.
A57G A69C: the yeast fitness was found to be 0.799.
For A57G A69U the value was 0.943.
Consider G51C A65G, for which the yeast fitness turned out to be 0.593.
Next, G58A C66U: 0.981; G52A C61U G68A: 0.561.
With G56A A69C, the yeast fitness came to 1.04.
For the variant G58A G67A, the yeast fitness was determined as 0.851.
For the variant G58C C61U C66U, the yeast fitness was 0.621.
With G52A G58C, the yeast fitness was 0.801.
Consider G56C A57U C60U, for which the yeast fitness amounted to 0.698.
Next, U54G A57U A65U: at most 0.5.
For the variant A57U C66U G68C A69U, the yeast fitness was at most 0.5.
G50C U53C: the yeast fitness was 0.614.
Take G50A C55U G67C: the yeast fitness came out at 0.563.
On to G58A C62G, for which the yeast fitness came to 1.14.
As for C55G U59A C62U, the yeast fitness is at most 0.5.
With U53A G67U, the yeast fitness was determined as 0.657.
In the case of U53A C55A C62U G63A A65U, the yeast fitness was at most 0.5.
With C55G G68U, the yeast fitness was found to be 0.522.
Take G52C C55U A65U: the yeast fitness was at most 0.5.
Consider G56C A69U A70C, for which the yeast fitness is at most 0.5.
Turning to G56C A57G, the yeast fitness was determined as 0.706.
For G56C A57C the value was 0.529; for C55U U59C, 0.683; for G50C A57C C61U, 0.613.
Next, U53A G68C: 0.6; G51A A57U A65U: at most 0.5; G52C C55U G63A A65U: at most 0.5.
In the case of G51A U53A, the yeast fitness was found to be 0.534.
For the variant G56C G63A, the yeast fitness was found to be 0.571.
As for G52C G63C A69C, the yeast fitness was at most 0.5.
Turning to A57C G63C, the yeast fitness is 0.601.
Next, G51C C60G G67U: at most 0.5; A57U C66U: 0.583; G58A C61G: 0.668.
For the variant C55G C66G, the yeast fitness is 0.768.
Regarding A57G G58A, the yeast fitness was 1.01.
As to A57G G58C, the yeast fitness was 1.03.
For the variant A57G A65C, the yeast fitness turned out to be 0.919.
Take G52C C61U: the yeast fitness stood at 0.66.
For G52C C61A the value was at most 0.5; for U53C C60G, 0.784; for G56C C61A G63U, 0.539.
For A57U U64A the value was 0.678.
As to U53G A57G C62U, the yeast fitness stood at 0.62.
Take A57G A70C: the yeast fitness was 0.859.
G58A U59A: the yeast fitness was found to be 1.06.
Consider G51C U59G, for which the yeast fitness turned out to be 0.508.
Consider G56A C61U, for which the yeast fitness worked out at 0.994.
U53A A57U C60A A70U: the yeast fitness is at most 0.5.
For G51U A70G, the yeast fitness worked out at 0.707.
As for A57C A69C, the yeast fitness was 0.608.
For A57C A69G, the yeast fitness is 0.562.
In the case of C55A A69C, the yeast fitness turned out to be 0.613.
For G50A G63C, the yeast fitness was 0.737.
Consider C55U G68A, for which the yeast fitness was determined as 0.765.
For C55U G68C, the yeast fitness was determined as 0.702.
Regarding C55U G68U, the yeast fitness was 0.64.
With C55G A65G C66G, the yeast fitness stood at 0.567.
Turning to A57U G67C, the yeast fitness was 0.817.
Turning to G56U A65U G68C, the yeast fitness was at most 0.5.
On to G52A C60U, for which the yeast fitness was 0.579.
For G51A G52U C62A the value was at most 0.5; for A57C C62U G68C, 0.539.
As to G56C C60A, the yeast fitness came out at 0.587.
For A57G C62U G67A the value was at most 0.5; for G52U A65G, 0.793.
As for G52A U59A C61A, the yeast fitness is at most 0.5.
For the variant C55A C66U, the yeast fitness is 0.694.
For C55A C66G, the yeast fitness is at most 0.5.
Turning to C55G C60G, the yeast fitness was at most 0.5.
For C55A A70G the value was 0.557; for G56C A70U, 0.83.
As for G56C A70G, the yeast fitness stood at 0.672.
Take A57U A65U G68C A69G: the yeast fitness was at most 0.5.
For U54G C60G G63C, the yeast fitness was at most 0.5.
C55U G63A A69C: the yeast fitness is 0.537.
For the variant G58A A69C, the yeast fitness stood at 0.955.
For G58A A69G the value was 1.15; for G56U, 0.85; for G56C, 0.663.
For the variant G56A, the yeast fitness turned out to be 1.03.
In the case of C55A U59C, the yeast fitness was found to be 0.647.
C55G G63C: the yeast fitness amounted to 0.636.
Turning to C55G G63A, the yeast fitness worked out at 0.622.
As for G50C G56A, the yeast fitness worked out at 0.635.
With C55U C66U, the yeast fitness worked out at 0.667.
For the variant G51A C55G, the yeast fitness worked out at 0.648.
As for A57G C60A C66G, the yeast fitness amounted to 0.558.
Turning to G51A C60U G67A, the yeast fitness amounted to 0.567.
For G50A C61U the value was 0.863; for G51A C61A G68C, at most 0.5.
For A57U A70C, the yeast fitness was 0.7.
Consider G51A C60U G68A, for which the yeast fitness was at most 0.5.
As for C55G A57U G67A, the yeast fitness is at most 0.5.
Take G56A A65G C66U A69U: the yeast fitness amounted to 0.573.
Consider G50C U54A C61A, for which the yeast fitness was found to be 0.676.
Regarding G56A A57U, the yeast fitness worked out at 0.882.
Next, U53C A57C: 0.54; U53C A57G: 0.79; G58A C60U: 0.688.
For U54C C61A G68U, the yeast fitness was at most 0.5.
In the case of C55G C62A, the yeast fitness was found to be 0.619.
Next, C55G C62G: 0.602.
Next, G56C G58C C66U: 0.625; C55A U64A: 0.619.
Consider G58A A65C G67A, for which the yeast fitness was determined as 0.643.
Consider G56C G67C, for which the yeast fitness turned out to be 0.696.
Next, G52C C66A: 0.538; G52C C66G: 0.6.
For the variant G52C C62U, the yeast fitness turned out to be 0.559.
Next, U54G U59C A69U: at most 0.5; U54C A70G: 0.973; U54C A70C: 0.925.
In the case of U54A U59C C61G, the yeast fitness was at most 0.5.
With G50C U59A, the yeast fitness amounted to 0.703.
Take U53A C62U A69U: the yeast fitness is at most 0.5.
In the case of G50C U54C, the yeast fitness turned out to be 0.635.
For A57U A65U, the yeast fitness was found to be 0.618.
With G58A C60U C62A, the yeast fitness came out at 0.552.
Turning to C55G G58A A69C, the yeast fitness is at most 0.5.
C55U C60G: the yeast fitness is at most 0.5.
On to A57G C61A, for which the yeast fitness amounted to 0.688.
With G51A U53G G58A, the yeast fitness was at most 0.5.
Turning to G50A C55G, the yeast fitness was 0.514.
G50A C55U: the yeast fitness was 0.893.
